Screening results from PubChem BioAssay.
ERa SRC1 inh – ER-alpha (human) coactivator binding inhibition; P03372; TR-FRET ER-alpha LBD / SRC-1 peptide, estradiol-bound; inhibition, % at 25.6 µM; actives 1.7% (n = 86,000); in the data active means inhibition above about 50%;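 further: 0% = receptor plus peptide control and 100% = peptide only without receptor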
Target sequence (P03372 whole entry, looked up, the tested form may be a part): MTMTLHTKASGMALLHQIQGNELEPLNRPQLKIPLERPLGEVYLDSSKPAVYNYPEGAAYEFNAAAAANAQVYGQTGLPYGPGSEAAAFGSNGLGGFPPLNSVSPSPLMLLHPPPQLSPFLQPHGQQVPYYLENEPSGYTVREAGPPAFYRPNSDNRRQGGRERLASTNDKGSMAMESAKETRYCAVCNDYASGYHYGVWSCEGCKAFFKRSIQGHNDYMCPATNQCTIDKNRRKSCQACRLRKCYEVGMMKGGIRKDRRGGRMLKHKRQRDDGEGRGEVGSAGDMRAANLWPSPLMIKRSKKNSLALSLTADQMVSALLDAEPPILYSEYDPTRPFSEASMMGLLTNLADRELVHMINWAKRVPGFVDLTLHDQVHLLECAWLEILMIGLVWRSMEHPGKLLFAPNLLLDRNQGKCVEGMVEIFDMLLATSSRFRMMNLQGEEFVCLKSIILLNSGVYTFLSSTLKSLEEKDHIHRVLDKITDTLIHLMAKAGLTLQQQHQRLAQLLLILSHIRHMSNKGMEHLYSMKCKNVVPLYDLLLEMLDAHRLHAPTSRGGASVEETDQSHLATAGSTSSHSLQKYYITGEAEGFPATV
ERb coact inh – ER-beta (human) coactivator binding inhibition; Q92731; TR-FRET ER-beta LBD / SRC1-Cy5 peptide binding; receptor agonist-loaded with 1 µM estradiol; inhibition, % at 25.6 µM; actives 1.3% (n = 86,000); AID 633;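 active means compounds whose percent inhibition of the receptor-coactivator binding signal exceeds about 50% in the single-dose screen, limit read from the data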;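 further: 0% = receptor plus peptide wells without compound and 100% = peptide-only wells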
ERa SRC1 pot – ER-alpha (human) coactivator binding potentiation; actives 1.3% (n = 86,000); P03372; coactivator binding (% of control), % at 25.6 µM; TR-FRET ERalpha-LBD/SRC-Cy5 coactivator binding, 2 h; 100 = basal binding, no effect; in the data active means activity above about 200%;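 further: binding measured in presence of low estradiol as agonist stimulus; 0% = peptide alone without receptor and 100% = receptor with peptide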
H69AR growth 86K – growth inhibitors of human H69AR lung tumor cells; H69AR lung tumor viability, ATP luminescence, 72 h; stronger effect = lower value; viability, % at 10 µM; actives 6% (n = 85,000);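 active means viability at or below 40%; inactive means viability above 40%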;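 further: multidrug resistant small cell line overexpressing MRP-1 efflux transporter; 100% = mean luminescence of untreated control wells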
HUVEC inhibit – human endothelial cell proliferation inhibition. HUVEC proliferation, CellTiter-Glo luminescence, 72 h; stronger effect = lower value. viability, % at 10 µM (by protocol). actives 1.1% (n = 86,000). AID 648;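 active means viability at or below 30%; inactive means viability above 30%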;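 further: 100% = median luminescence of DMSO-only cell control wells on each plate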
Fibroblast inh – blocks proliferation of human lung fibroblasts; LL 47 human lung fibroblast viability, ATP luminescence; stronger effect = lower value; viability, % at 10 µM; actives 1.1% (n = 85,000); AID 719;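 active means viability at or below 50% in the single dose screen; inactive means viability above 50%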;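 further: compound exposure lasted 72 h before the ATP readout; 100% = median luminescence of untreated cell-only wells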
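Test system: LL 47 human lung fibroblasts / Incubation: 72 h compound exposure at 37 °C after overnight plating / Technique: luminescent ATP detection, CellTiter-Glo / Compound dosing: 0.1% DMSO in all compound wells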
Active calls of the source: *; x = no result given; [ ] = dose if it differs, or a comment. Shown are actives, neighbours in structure and some others; about 9.2% of the full set was active somewhere.

SMILES	ERa SRC1 inh	ERb coact inh	ERa SRC1 pot	H69AR growth 86K	HUVEC inhibit	Fibroblast inh
CC1=C(C(=O)OC2CCCCCC2)C(c2ccc(C)o2)C2=C(CCCC2=O)N1 (configuration not stated)	-4.4	4.1	110.7	96.0	96.8	93.7
Cc1occc1-c1nnc(SCC(=O)N2c3ccccc3CCc3ccccc32)n1C	-5.3	-5.0	114.1	82.2	92.4	94.0
O=C(O)Cc1ccc(O)c(F)c1	-3.4	9.5	89.2	95.5	101.0	99.2
Cc1ccc(SCc2cn3c(C)csc3n2)cc1	6.1	1.5	89.5	96.5	108.0	100.0
CCn1c(SCC(=O)Nc2nc3ccc(OC)cc3s2)nc2c1c(=O)n(C)c(=O)n2C	7.2	-0.5	103.8	17.1*	72.7	93.9
O=c1oc2ccccc2cc1-c1nnc(-c2cccc(Br)c2)o1	75.9*[fluorescence artefact?]	35.0	72.0	38.3*	98.7	106.9
COC(=O)c1ccc(CSc2nc(N3CCOCC3)c3c(c2C#N)CC(C)(C)OC3)o1	-2.8	12.2	103.1	31.8*	92.8	104.0
Cc1ccc(N(CC(=O)O)S(C)(=O)=O)cc1Cl	-7.0	-5.6	109.5	97.0	89.3	100.8
O=C(CSc1ncnc2sc3c(c12)CCCCC3)NCc1ccco1	2.7	5.5	95.5	27.4*	58.9	71.5
Cc1ccc(OCC(=O)Nc2oc(-c3ccccc3)c(-c3ccccc3)c2C#N)cc1	-3.2	-1.1	127.0	28.4*	75.0	97.9
COc1cc2[nH]c(=S)n(N(C(C)=O)C(C)=O)c(=O)c2cc1OC	-67.4	-77.7	201.4*[fluorescence artefact?]	87.6	102.3	97.5
CC(C)c1ccc(NC2(C#N)C(=O)Nc3ccccc32)cc1 (configuration not stated)	20.5	48.4	83.0	71.8	96.1	100.1
CSc1cccc(NC(=O)C(C)NS(=O)(=O)c2ccc(F)cc2)c1 (configuration not stated)	-4.5	2.5	99.2	90.7	97.1	100.5
CCc1nc(N2CCN(C(=O)c3ccco3)CC2)c2oc3ccccc3c2n1	1.9	1.1	92.8	22.2*	76.3	94.4
O=C(NCCCN1CCc2ccccc2C1)C1CCN(c2nnc(-n3cccc3)s2)CC1	72.1*[fluorescence artefact?]	33.4	88.4	76.8	99.0	100.5
Cc1ccccc1Cn1nc(C)c(NC(=O)c2cc3nc(-c4ccco4)cc(C(F)(F)F)n3n2)c1C	5.1	5.4	100.0	88.9	96.2	114.8
COc1ccccc1-n1c(SCC(=O)Nc2ccc(F)cc2)nc2c(c1=O)SCC2	1.3	-3.1	119.3	19.5*	89.3	96.2
CCC(C)NC(=O)c1c(N)n(/N=C/c2ccccn2)c2nc3ccccc3nc12 (configuration not stated)	2.1	12.1	82.0	11.3*	12.2*	98.7
Cc1noc(C)c1COC(=O)c1cc2c3ccccc3n(C)c2s1	-80.3	-49.4	751.4*	79.1	108.4	x
CCOC(=O)c1c(NC(=O)CSc2nnc(-c3ccccc3)o2)sc(C(C)=O)c1C	-6.1	-6.6	318.8*	73.7	87.0	95.2
Cc1cccn2c(=O)c3cc(C(=O)NCCCN4CCCC4=O)n(C)c3nc12	-29.2	-25.2	106.9	81.6	85.7	106.8
COC(=O)c1[nH]c2c(c1C)C(=O)CC(c1ccccc1)C2 (configuration not stated)	10.4	-2.9	99.8	19.1*	46.4	58.8
COc1ccc(-n2nnnc2SCC(=O)c2ccc(O)c(O)c2)cc1	27.4	46.4	68.7	26.4*	60.7	88.9
CC(C)(C)c1nc(N2CCN(C(=O)c3ccco3)CC2)c2nnn(Cc3ccccc3)c2n1	-5.1	-6.9	86.1	11.1*	76.5	92.8
Cn1c(=O)[nH]c(=O)c2c1nc(N1CCC(Cc3ccccc3)CC1)n2Cc1ccccc1	-1.2	5.8	41.5	19.6*	59.0	100.8
SMILES	ERa SRC1 inh	ERb coact inh	ERa SRC1 pot	H69AR growth 86K	HUVEC inhibit	Fibroblast inh
COC(=O)c1ccc(COc2ccc3c(C)c(C)c(=O)oc3c2C)o1	7.1	13.5	444.5*[fluorescence artefact?]	89.5	99.3	108.8
O=C(Nc1ccc(-n2nncc2-c2ccco2)cc1)c1cccc(F)c1	15.7	17.3	99.3	79.6	94.3	106.4
Cc1cc(C(=O)CSc2nnc(-c3cccnc3)n2-c2ccccc2F)c(C)n1CC1CCCO1 (configuration not stated)	10.4	-3.2	85.3	84.9	113.9	95.6
CSc1nnc(-c2sc3cc(C(F)(F)F)cnc3c2-c2ccccn2)n1C	1.0	-1.2	347.2*[fluorescence artefact?]	87.4	93.4	105.9
CCOc1ccc(N2C(=O)C(c3ccccc3)=C(c3nc4ccccc4s3)C2NC(C)=O)cc1 (configuration not stated)	2.7	3.1	98.4	74.8	90.5	88.1
O=C(O)c1cc2c(ccc3ccccc32)oc1=O	-2.5	-0.5	107.7	100.4	86.3	94.0
CN1CC=C2C(C#N)=C(N)C(C#N)(C#N)[C@H](c3cccc(Cl)c3)C2C1 (some centres not stated)	-10.1	-8.4	91.0	62.0	88.5	87.1
CCC1=Nc2cc(C(=O)NCCCOC)ccc2Sc2ccccc21	-3.4	7.7	110.7	32.4*	45.6	58.3
COc1ccc(OC)c(C(=O)c2oc3ccccc3c2NC(C)=O)c1	-2.9	-1.5	110.7	22.0*	88.5	x
O=C(CSc1nnc(COc2cccc3cccnc23)o1)N1CCN(C(=O)c2ccco2)CC1	-18.2	-8.2	89.1	86.5	97.8	99.3
N#C/C(=C\c1ccc(N2CCOCC2)o1)c1nc2ccccc2[nH]1	-15.5	-5.1	118.6	19.6*	57.2	82.7
CCCc1cc(NCCN2CCOCC2)n2c(nc3ccccc32)c1C#N	-3.0	6.8	120.2	64.8	85.8	91.2
O=C(Nc1cccnc1)c1cc(-c2ccc3c(c2)OCO3)on1	28.7	17.0	404.8*	93.2	88.1	92.5
COc1ccc(C(=O)N2CCN(C(=O)c3cc(OC)c(OC)c(OC)c3)CC2)cc1	4.9	7.6	68.8	70.7	89.2	100.4
CC(C)C(=O)c1cn(CC(=O)N2CCCc3ccccc32)c2ccccc12	12.0	-10.6	97.1	35.7*	76.8	95.8
Cn1c(=O)c2c(SCc3ccccc3)nc(-c3ccco3)nc2n(C)c1=O	8.0	44.7	105.4	50.5	66.6	63.4
CC(C)(C)C(=O)/C=C/Nc1ccccc1O	2.2	3.1	107.0	42.5	105.8	109.0
